Reference: ChEMBL document CHEMBL1141699, “Design, synthesis, and antibacterial activities of novel 3,6-bicyclolide oximes: length optimization and zero carbon linker oximes” (2008)
≈ marks a conversion by molar mass, not a printed value.

How the values were obtained:
Format in all cases: functional
Streptococcus pneumoniae [1] = assay: Antibacterial activity against erythromycin-susceptible Streptococcus pneumoniae 49619 by broth-microdilution method
Procedure, shortened: (§1)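 MIC (µg/ml) by broth microdilution following CLSI standards.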

Streptococcus pyogenes [2] = assay: Antibacterial activity against MLSB-resistant Streptococcus pyogenes 2912 expressing ermA by broth-microdilution method; procedure, shortened: as §1
Staphylococcus aureus [3] = assay: Antibacterial activity against methicillin-resistant Staphylococcus aureus 33591 by broth-microdilution method; procedure, shortened: as §1
Haemophilus influenzae [4] = assay: Antibacterial activity against ampicillin-resistant Haemophilus influenzae 33929 expressing beta-lactamase by broth-microdilution method; procedure, shortened: as §1
Staphylococcus aureus [5] = assay: Antibacterial activity against erythromycin-susceptible Staphylococcus aureus 29213 by broth-microdilution method; conditions: ATCC29213; procedure, shortened: as §1
Streptococcus pyogenes [6] = assay: Antibacterial activity against erythromycin-susceptible Streptococcus pyogenes 19615 by broth-microdilution method
Procedure, shortened: (§2)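 MICs were determined by broth microdilution following CLSI standards and reported in µg/ml.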

Streptococcus pneumoniae [7] = assay: Antibacterial activity against efflux-resistant Streptococcus pneumoniae 7701 expressing mefA by broth-microdilution method; procedure, shortened: as §1
Haemophilus influenzae [8] = assay: Antibacterial activity against ampicillin-susceptible Haemophilus influenzae by broth-microdilution method
Streptococcus pneumoniae [9] = assay: Antibacterial activity against MLSB-resistant Streptococcus pneumoniae 700906 expressing erm by broth-microdilution method; procedure, shortened: as §1
Staphylococcus aureus [10] = assay: Antibacterial activity against MLSB-resistant Staphylococcus aureus 27660 expressing ermA by broth-microdilution method; procedure, shortened: as §1
Streptococcus pyogenes [11] = assay: Antibacterial activity against efflux-resistant Streptococcus pyogenes 1323 expressing mefA by broth-microdilution method; procedure, shortened: as §1
Moraxella catarrhalis = assay: Antibacterial activity against Moraxella catarrhalis by broth-microdilution method; procedure, shortened: as §2

SMILES | MIC (Streptococcus pneumoniae [1]) [µg/mL] | MIC (Streptococcus pyogenes [2]) [µg/mL] | MIC (Staphylococcus aureus [3]) [µg/mL] | MIC (Haemophilus influenzae [4]) [µg/mL] | MIC (Staphylococcus aureus [5]) [µg/mL] | MIC (Streptococcus pyogenes [6]) [µg/mL] | MIC (Streptococcus pneumoniae [7]) [µg/mL] | MIC (Haemophilus influenzae [8]) [µg/mL] | MIC (Streptococcus pneumoniae [9]) [µg/mL] | MIC (Staphylococcus aureus [10]) [µg/mL] | MIC (Streptococcus pyogenes [11]) [µg/mL] | MIC (Moraxella catarrhalis) [µg/mL]
CC[C@H]1OC(=O)[C@H](C)[C@H]2OC/C(=N\Oc3ccc4ccccc4c3)CCO[C@](C)(C[C@@H](C)C(=O)[C@H](C)[C@H]3NC(=O)O[C@@]31C)[C@H](O[C@@H]1O[C@H](C)C[C@H](N(C)C)[C@H]1O)[C@H]2C | ≤ 0.06 | 2 (≈ 2.47 µM) | 32 (≈ 39.5 µM) | 8 (≈ 9.88 µM) | 0.25 (≈ 0.309 µM) | ≤ 0.06 | 0.125 (≈ 0.154 µM) | 4 (≈ 4.94 µM) | 0.5 (≈ 0.617 µM) | 0.25 (≈ 0.309 µM) | 0.125 (≈ 0.154 µM) | 0.25 (≈ 0.309 µM)
CC[C@H]1OC(=O)[C@H](C)[C@H]2OC/C(=N\Oc3ccccc3)CCO[C@](C)(C[C@@H](C)C(=O)[C@H](C)[C@H]3NC(=O)O[C@@]31C)[C@H](O[C@@H]1O[C@H](C)C[C@H](N(C)C)[C@H]1O)[C@H]2C | ≤ 0.06 | 4 (≈ 5.26 µM) | > 64 | 1 (≈ 1.32 µM) | ≤ 0.06 | ≤ 0.06 |  | 2 (≈ 2.63 µM) | 32 (≈ 42.1 µM) | ≤ 0.06 |  | ≤ 0.06
CC[C@H]1OC(=O)[C@H](C)[C@H]2OC/C(=N\OCc3ccccc3)CCO[C@](C)(C[C@@H](C)C(=O)[C@H](C)[C@H]3NC(=O)O[C@@]31C)[C@H](O[C@@H]1O[C@H](C)C[C@H](N(C)C)[C@H]1O)[C@H]2C | ≤ 0.06 | 4 (≈ 5.17 µM) | > 64 | 2 (≈ 2.58 µM) | ≤ 0.06 | ≤ 0.06 |  | 2 (≈ 2.58 µM) | > 64 | ≤ 0.06 | 0.125 (≈ 0.162 µM) | ≤ 0.06
CC[C@H]1OC(=O)[C@H](C)[C@H]2OC/C(=N\OCCCCCc3ccccc3)CCO[C@](C)(C[C@@H](C)C(=O)[C@H](C)[C@H]3NC(=O)O[C@@]31C)[C@H](O[C@@H]1O[C@H](C)C[C@H](N(C)C)[C@H]1O)[C@H]2C | ≤ 0.06 | 8 (≈ 9.64 µM) | > 64 | 4 (≈ 4.82 µM) | 0.25 (≈ 0.301 µM) | ≤ 0.06 | 0.125 (≈ 0.151 µM) | 4 (≈ 4.82 µM) | 8 (≈ 9.64 µM) | 0.25 (≈ 0.301 µM) | 0.125 (≈ 0.151 µM) | 0.25 (≈ 0.301 µM)
CC[C@H]1OC(=O)[C@H](C)[C@H]2OC/C(=N\Oc3ccccc3Cl)CCO[C@](C)(C[C@@H](C)C(=O)[C@H](C)[C@H]3NC(=O)O[C@@]31C)[C@H](O[C@@H]1O[C@H](C)C[C@H](N(C)C)[C@H]1O)[C@H]2C | ≤ 0.06 | 4 (≈ 5.04 µM) | 64 (≈ 80.6 µM) | 2 (≈ 2.52 µM) | ≤ 0.06 | ≤ 0.06 |  | 2 (≈ 2.52 µM) | 32 (≈ 40.3 µM) | ≤ 0.06 |  | ≤ 0.06
CC[C@H]1OC(=O)[C@H](C)[C@H]2OC/C(=N\OCCCc3ccccc3)CCO[C@](C)(C[C@@H](C)C(=O)[C@H](C)[C@H]3NC(=O)O[C@@]31C)[C@H](O[C@@H]1O[C@H](C)C[C@H](N(C)C)[C@H]1O)[C@H]2C | ≤ 0.06 | 8 (≈ 9.97 µM) | > 64 | 2 (≈ 2.49 µM) | 0.125 (≈ 0.156 µM) | ≤ 0.06 |  | 2 (≈ 2.49 µM) | 4 (≈ 4.99 µM) | 0.125 (≈ 0.156 µM) |  | 0.125 (≈ 0.156 µM)
CC[C@H]1OC(=O)[C@H](C)[C@H]2OC/C(=N\OCCCCc3ccccc3)CCO[C@](C)(C[C@@H](C)C(=O)[C@H](C)[C@H]3NC(=O)O[C@@]31C)[C@H](O[C@@H]1O[C@H](C)C[C@H](N(C)C)[C@H]1O)[C@H]2C | ≤ 0.06 | 16 (≈ 19.6 µM) | 64 (≈ 78.4 µM) | 4 (≈ 4.9 µM) | 0.25 (≈ 0.306 µM) | ≤ 0.06 | 0.125 (≈ 0.153 µM) | 8 (≈ 9.8 µM) | 4 (≈ 4.9 µM) | 0.25 (≈ 0.306 µM) | 0.25 (≈ 0.306 µM) | 0.25 (≈ 0.306 µM)
CC[C@H]1OC(=O)[C@H](C)[C@H]2OC/C(=N\Oc3ccc(-c4ccccc4)cc3)CCO[C@](C)(C[C@@H](C)C(=O)[C@H](C)[C@H]3NC(=O)O[C@@]31C)[C@H](O[C@@H]1O[C@H](C)C[C@H](N(C)C)[C@H]1O)[C@H]2C | ≤ 0.06 | 2 (≈ 2.39 µM) | 16 (≈ 19.1 µM) | 8 (≈ 9.57 µM) | 0.5 (≈ 0.598 µM) | ≤ 0.06 | 0.125 (≈ 0.15 µM) | 8 (≈ 9.57 µM) | 0.25 (≈ 0.299 µM) | 0.5 (≈ 0.598 µM) | 0.25 (≈ 0.299 µM) | 1 (≈ 1.2 µM)
CC[C@H]1OC(=O)[C@H](C)[C@H]2OC/C(=N\Oc3cccc(-c4ccccc4)c3)CCO[C@](C)(C[C@@H](C)C(=O)[C@H](C)[C@H]3NC(=O)O[C@@]31C)[C@H](O[C@@H]1O[C@H](C)C[C@H](N(C)C)[C@H]1O)[C@H]2C | ≤ 0.06 | 4 (≈ 4.78 µM) | 4 (≈ 4.78 µM) | 4 (≈ 4.78 µM) | 0.125 (≈ 0.15 µM) | ≤ 0.06 |  | 4 (≈ 4.78 µM) | 2 (≈ 2.39 µM) | 0.125 (≈ 0.15 µM) | 0.125 (≈ 0.15 µM) | 0.125 (≈ 0.15 µM)
CC[C@H]1OC(=O)[C@H](C)[C@H]2OC/C(=N\Oc3cccc(Cl)c3)CCO[C@](C)(C[C@@H](C)C(=O)[C@H](C)[C@H]3NC(=O)O[C@@]31C)[C@H](O[C@@H]1O[C@H](C)C[C@H](N(C)C)[C@H]1O)[C@H]2C | ≤ 0.06 | 1 (≈ 1.26 µM) | 32 (≈ 40.3 µM) | 2 (≈ 2.52 µM) | ≤ 0.06 | ≤ 0.06 |  | 2 (≈ 2.52 µM) | 8 (≈ 10.1 µM) | ≤ 0.06 |  | ≤ 0.06
CC[C@H]1OC(=O)[C@H](C)[C@H]2OC/C(=N\OCCc3ccccc3)CCO[C@](C)(C[C@@H](C)C(=O)[C@H](C)[C@H]3NC(=O)O[C@@]31C)[C@H](O[C@@H]1O[C@H](C)C[C@H](N(C)C)[C@H]1O)[C@H]2C | ≤ 0.06 | 8 (≈ 10.2 µM) | > 64 | 2 (≈ 2.54 µM) | 0.125 (≈ 0.159 µM) | ≤ 0.06 |  | 2 (≈ 2.54 µM) | 16 (≈ 20.3 µM) | 0.125 (≈ 0.159 µM) | 0.125 (≈ 0.159 µM) | ≤ 0.06
CC[C@H]1OC(=O)[C@H](C)[C@H]2OC/C(=N\Oc3cccnc3)CCO[C@](C)(C[C@@H](C)C(=O)[C@H](C)[C@H]3NC(=O)O[C@@]31C)[C@H](O[C@@H]1O[C@H](C)C[C@H](N(C)C)[C@H]1O)[C@H]2C | 0.125 (≈ 0.164 µM) | 4 (≈ 5.26 µM) | > 64 | 1 (≈ 1.31 µM) | 0.125 (≈ 0.164 µM) | ≤ 0.06 | 0.125 (≈ 0.164 µM) | 1 (≈ 1.31 µM) | 16 (≈ 21 µM) | 0.125 (≈ 0.164 µM) | 0.25 (≈ 0.329 µM) | ≤ 0.06
CC[C@H]1OC(=O)[C@H](C)[C@H]2OC/C(=N\Oc3ccccc3-c3ccccc3)CCO[C@](C)(C[C@@H](C)C(=O)[C@H](C)[C@H]3NC(=O)O[C@@]31C)[C@H](O[C@@H]1O[C@H](C)C[C@H](N(C)C)[C@H]1O)[C@H]2C | ≤ 0.06 | 16 (≈ 19.1 µM) | 16 (≈ 19.1 µM) | 8 (≈ 9.57 µM) | 0.5 (≈ 0.598 µM) | ≤ 0.06 | 0.5 (≈ 0.598 µM) | 8 (≈ 9.57 µM) | 16 (≈ 19.1 µM) | 0.5 (≈ 0.598 µM) | 0.5 (≈ 0.598 µM) | 0.5 (≈ 0.598 µM)
CC[C@H]1OC(=O)[C@H](C)[C@H]2OC/C(=N\Oc3ccc(Cl)cc3)CCO[C@](C)(C[C@@H](C)C(=O)[C@H](C)[C@H]3NC(=O)O[C@@]31C)[C@H](O[C@@H]1O[C@H](C)C[C@H](N(C)C)[C@H]1O)[C@H]2C | ≤ 0.06 | 2 (≈ 2.52 µM) | > 64 | 4 (≈ 5.04 µM) | ≤ 0.06 | ≤ 0.06 |  | 4 (≈ 5.04 µM) | 16 (≈ 20.1 µM) | ≤ 0.06 |  | ≤ 0.06
